Screening data deposited in PubChem by several laboratories.
Mdm2 MdmX PPI – disrupts the human Mdm2-MdmX interaction; inhibition, % at 8 µM; SaOS-2 split-luciferase Mdm2/MdmX complementation, luminescence; AID 485346; hit rate 3% among 330,000; O15151+Q00987;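 active = inhibition of at least 50% at 8 µM in the primary screen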
Target sequence (O15151 whole entry, looked up): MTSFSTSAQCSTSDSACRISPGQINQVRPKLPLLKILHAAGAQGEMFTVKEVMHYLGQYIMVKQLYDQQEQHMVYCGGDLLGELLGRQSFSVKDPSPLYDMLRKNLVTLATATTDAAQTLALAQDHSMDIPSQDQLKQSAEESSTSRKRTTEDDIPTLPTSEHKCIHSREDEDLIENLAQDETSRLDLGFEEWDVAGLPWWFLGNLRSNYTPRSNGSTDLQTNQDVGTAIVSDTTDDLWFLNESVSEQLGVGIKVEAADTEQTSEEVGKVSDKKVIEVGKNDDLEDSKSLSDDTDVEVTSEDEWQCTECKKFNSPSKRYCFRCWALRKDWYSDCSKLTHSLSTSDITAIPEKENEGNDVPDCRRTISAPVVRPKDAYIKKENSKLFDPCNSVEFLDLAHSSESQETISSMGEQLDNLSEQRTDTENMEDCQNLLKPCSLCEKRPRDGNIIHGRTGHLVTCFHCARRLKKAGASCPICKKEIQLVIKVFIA
Target sequence (Q00987 whole entry, looked up): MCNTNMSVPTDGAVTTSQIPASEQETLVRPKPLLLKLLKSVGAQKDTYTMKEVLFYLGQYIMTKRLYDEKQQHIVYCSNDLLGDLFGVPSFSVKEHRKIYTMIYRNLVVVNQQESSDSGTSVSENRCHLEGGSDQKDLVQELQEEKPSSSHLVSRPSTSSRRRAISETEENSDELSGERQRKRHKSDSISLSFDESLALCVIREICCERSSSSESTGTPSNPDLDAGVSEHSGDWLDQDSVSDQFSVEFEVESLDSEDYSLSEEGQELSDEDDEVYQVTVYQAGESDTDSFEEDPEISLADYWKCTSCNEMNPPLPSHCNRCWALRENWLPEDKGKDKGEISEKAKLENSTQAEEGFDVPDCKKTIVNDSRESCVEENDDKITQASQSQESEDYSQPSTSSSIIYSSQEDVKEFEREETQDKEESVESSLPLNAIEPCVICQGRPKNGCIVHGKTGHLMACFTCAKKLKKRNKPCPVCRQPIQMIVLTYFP
T cruzi inh – T. cruzi replication inhibition | hit rate 1.4% among 300,000 | AID 1885 | T. cruzi beta-gal in NIH3T3, luminescence, 90 h | inhibition, % (concentration not given with the values);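 active = mean inhibition across valid replicates above about 55%, limit read from the data; inconclusive = mean below that limit but half or more replicates reach it; inactive = mean below it, under half of replicates reach it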;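 also: signal also drops with host cell toxicity which is not excluded here; higher percent means less beta-gal luminescence so fewer parasites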
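Material: NIH/3T3 host cells with β-galactosidase reporter T. cruzi; Input: 5,000 host fibroblasts per well; Medium: DMEM, 2% fetal bovine serum; Compound: 50 nL DMSO compound solution per well; Schedule: 3 h host attachment, then at least 90 h co-culture; Detection: luminescent β-galactosidase signal after 60 min lysis.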
Beta apoptosis – beta cell apoptosis inhibition; INS-1E cytokine-induced death, ATP luminescence, 48 h; percent of positive-control rescue, neutral wells zero; protection from apoptosis, % (test concentration not listed); hit rate 0.8% among 300,000; AID 435005;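 active = Every replicate reaches about 75%, or at least half do and their mean reaches it too, limit read from the data; inconclusive = At least half of replicates reach the limit but their mean does not; inactive = Under half of replicates reach the limit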;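 also: higher means more ATP so stronger rescue from cytokine killing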
Lmaj promast – reduces viability of Leishmania major promastigotes | resazurin fluorescence viability | inhibition, % at 10 µM | hit rate 9% among 200,000 | AID 1063; in the data active = inhibition above about 50%;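 also: promastigotes grown with compound for 44 hours at 28 °C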
CSC inhib – cancer stem cell inhibition; inhibition, % at 7.5 µM; hit rate 1.1% among 300,000; cancer stem cell-like cells viability, luminescence; in the data active = inhibition above about 75%; inconclusive = no clear call, values can overlap the other calls; tested in HMLE shEcad cells
SKKanGAS inh – blocks kanamycin growth of S. pyogenes SKKanGAS strain. AID 1662. inhibition, % at 7.5 µM. hit rate 1.3% among 300,000. BacTiter-Glo, 6 h;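 active = mean replicate score, as percent of positive control median, at least 50; inconclusive = mean below 50 but one replicate at or above 50; inactive = mean and every replicate below 50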;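 also: strain carries kanamycin resistance gene driven by streptokinase promoter and grows in 40 µg/ml kanamycin; loss of luminescence reflects streptokinase promoter inhibition or plain growth inhibition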
Each line names hits and unclear results; the compound was inactive in the other large screens. The list is not random: actives were taken first. Their share in the collection is about 9.4%.

Nc1c(C(=O)Nc2ccc3c(c2)OCCO3)nnn1Cc1cccc(Br)c1	CSC inhib 77.0 (no result: Lmaj promast)
O=C(CC1C[C@H](C(=O)N2CCOCC2)[C@@]2(CCC3CCCC3)c3[nH]c4ccccc4c3CCN2C1=O)NCCN1CCOCC1 (stereo not given in full)	none (no result: T cruzi inh, Lmaj promast, CSC inhib, SKKanGAS inh)
CC(=O)c1cc(C(=O)N2CCCC(C(=O)c3ccc(Cl)cc3)C2)cs1 (stereo not given)	none (no result: Lmaj promast)
Cc1ccc(OCC(=O)NNC(=S)NC(=O)c2ccc(Br)o2)c(C)c1	SKKanGAS inh 93 (no result: Lmaj promast)
COc1ccc(N(C)C(=O)c2oc(=O)c3ccccc3c2-c2ccc(C)cc2)c(OC)c1	none (no result: Lmaj promast, CSC inhib)
CCCc1[nH]nc2c1C(c1ccsc1)C(C#N)=C(N)O2 (stereo not given)	none
Cc1ccc(C(C)C)cc1OCC(=O)NC1CCCCCCC1	T cruzi inh inconclusive (no result: Lmaj promast)
CCC(C)N(C)Cc1cccc(C2(O)CCN(S(=O)(=O)c3ccc(F)c(C)c3)CC2)c1 (stereo not given)	Lmaj promast 99
COc1ccc(CC2(CO)CCN(C(C)COc3ccccc3)CC2)cc1 (stereo not given)	Lmaj promast 79
Oc1ccc(-c2n[nH]c(C(F)(F)F)c2-c2ccccc2)c(O)c1	Beta apoptosis 105
Cc1ccc(C(=O)N/N=C(/CC(=O)c2cccs2)C(F)(F)F)cc1	none
O=C1C2CCCN2C(=S)N1c1cc(Cl)ccc1Cl (stereo not given)	none (no result: T cruzi inh, Beta apoptosis, Lmaj promast, CSC inhib, SKKanGAS inh)
COC(=O)c1ccc(CO/N=C/c2ccc(OC)cc2OC)cc1	none (no result: Lmaj promast)
CCCCC(=O)Nc1cccc(-c2nc3ncccc3o2)c1	Lmaj promast 100
O=S(=O)(c1cnc[nH]1)N1CCc2ccccc21	Lmaj promast 61
COc1ccc(-c2nnc(NC(=O)C3CCCN3S(=O)(=O)c3cccs3)o2)cc1 (stereo not given)	SKKanGAS inh 56 (no result: Lmaj promast, CSC inhib)
CC(Cc1cccs1)NC(=S)Nc1ccc(F)cc1 (stereo not given)	Lmaj promast 51
c1ccc(-c2nc(N3CCCCCC3)nc(-n3ccnc3)n2)cc1	Lmaj promast 96, SKKanGAS inh 86
COc1ccc(NC(=O)[C@@H]2CCCN2S(=O)(=O)c2ccc(Cl)cc2)cc1	none (no result: T cruzi inh, Lmaj promast, SKKanGAS inh)
CCCC(=O)c1cc(F)c(N2CCN(S(=O)(=O)c3ccccc3)CC2)cc1C	none
CSc1nnc(C)c(=O)n1COC(=O)COc1ccc(Cl)cc1	none
COCCCn1c(=O)/c(=C\c2ccccc2OC(C)C)s/c1=C(/C#N)C(=O)Nc1ccc(C(=O)O)cc1	SKKanGAS inh 53.9 (no result: Lmaj promast)
COc1ccc(Cl)cc1Nc1nc(-c2sc(NC(=O)c3ccccc3)nc2C)cs1	none
N#Cc1c(N)nc(SCC(=O)C23CC4CC(CC(C4)C2)C3)c(C#N)c1-c1ccc(Cl)cc1	none
CCN(CC)c1ccc(NC2=C(Cl)C(=O)c3ccccc3C2=O)cc1	CSC inhib 106 (no result: Mdm2 MdmX PPI, T cruzi inh, SKKanGAS inh)
O=C(OCCCN1CCCC1)C1(c2ccccc2)CCCC1	Lmaj promast 100
Cc1c(/C=C/C(=O)c2ccc(C(C)C)cc2)cnn1C	none (no result: Beta apoptosis)
CCOc1ccc(C(=O)NC(=S)Nc2cccc(NC(=O)c3ccco3)c2)cc1[N+](=O)[O-]	SKKanGAS inh 65
Cc1cc2oc(=O)cc(Cn3ccnc3)c2cc1O	none (no result: Lmaj promast)
Cn1nnnc1SCC1=C(C(=O)O)N2C(=O)C(NC(=O)C3CC3c3ccccc3)C2SC1 (stereo not given)	SKKanGAS inh 101
Cc1cccc(N=N/C(=C\O)C(=O)c2cccs2)c1	Lmaj promast 76, CSC inhib 92
O=C(COc1ccc(Cl)cc1)Nc1ccc(C(=O)NCc2cccnc2)cc1	Beta apoptosis 101
C/C(=N\Nc1cccc(Cl)c1)C1(C)N(O)C(C)(C)C(c2ccco2)=[N+]1[O-] (stereo not given)	CSC inhib 84 (no result: Lmaj promast)
CC(=O)Nc1ccc(NC(=O)CNC(=O)c2sc3ccccc3c2Cl)cc1	none (no result: Lmaj promast)
O=C(/C=C/c1ccccc1)NC1CC2CCCC(C1)N2Cc1ccccc1 (stereo not given)	none (no result: Lmaj promast)
CC(C)N(CC#CCC(O)(c1ccccc1)c1ccccc1)CCO	none (no result: Beta apoptosis, CSC inhib)
O=C(NCCN1CCOCC1)c1ccc2c(c1)N(Cc1ccccc1F)C(=O)c1ccccc1S2	Lmaj promast 100.1
O=C(CCCn1cnc([N+](=O)[O-])n1)Nc1ccc(F)c(Cl)c1	T cruzi inh 60, Lmaj promast 83
O=C(NC1CC1)C1=C[C@@H](C2CC2)C[C@@H](OCc2ccc(CO)cc2)O1	none (no result: Lmaj promast)
Cc1cccc2c1[nH]c1nc(N/N=C\c3ccco3)nnc12	Lmaj promast 61.0
NC(=O)CCCn1c(C(=O)c2cc(Cl)c(N)c(Cl)c2)c2ccc([N+](=O)[O-])cc2[n+]1[O-]	SKKanGAS inh 68.9 (no result: Lmaj promast)
COc1cccc(NC(=O)COC(=O)c2c(C)nn(-c3ccccc3)c2C)c1	none (no result: T cruzi inh, Lmaj promast, CSC inhib, SKKanGAS inh)
COc1cccc(CN2CCN(CC#Cc3ccccc3)CC2CCO)c1 (stereo not given)	none (no result: Beta apoptosis, Lmaj promast, CSC inhib)
COc1ccc(NC(=O)CCC(=O)N(Cc2ccc(OC)c(OC)c2)c2nccs2)cc1	Lmaj promast 54
CC1(C)CC(=O)C2=C(C1)NC1=C(C(=O)c3ccccc31)C2c1ccccc1 (stereo not given)	Lmaj promast 89
C=CCN(Cc1nc(-c2ccc(OC)c(OC)c2)oc1C)C1CCS(=O)(=O)C1 (stereo not given)	Lmaj promast 53.6
CSCCC(NC(=O)C1CCC(C)CC1)C(=O)O (stereo not given)	none
CCCCCn1c(=O)[nH]c2cc(C(=O)NCCCN(C)Cc3ccccc3)ccc2c1=O	T cruzi inh 58
O=[N+]([O-])c1ccc2c(c1N1CCCCC1)=NC1(CCCCC1)[N+]=2[O-]	none (no result: Lmaj promast)
CN(C)/C=C(\C#N)c1nc2ccccc2[nH]1	none
Cc1nn(-c2nc3ccccc3[nH]2)c(N)c1-c1ccccc1	Lmaj promast 91, SKKanGAS inh 87 (no result: Beta apoptosis)
O=C1CCC[C@@H]2Cc3[nH]c4c(Cl)ccc(Cl)c4c3[C@@H]3CCN1[C@H]23	T cruzi inh 64 (no result: Lmaj promast)
Cc1cccc(NC(=O)c2oc(=O)c3ccccc3c2-c2ccccc2)c1C	Lmaj promast 80
COc1ccc(/C=C2\CN(Cc3ccccc3)C/C(=C\c3ccc(OC)cc3)C2=O)cc1	Lmaj promast 100 (no result: Mdm2 MdmX PPI, T cruzi inh, SKKanGAS inh)
Cc1c(NC(=O)c2cc3ccccc3o2)c(=O)n(-c2ccccc2)n1C	none (no result: CSC inhib)
O=C(Nc1ccc(NC(=O)c2ccccc2O)cc1)Nc1ccc(F)cc1F	none (no result: Lmaj promast)
C/C(=N\NC(=O)Cc1csc(N2CCOCC2)n1)c1ccc(Cl)c(Cl)c1	none
Cc1ccc(CCNC(=O)C2CCN(S(=O)(=O)c3ccc4nc5c(c(C(=O)O)c4c3)CCCC5)CC2)cc1	none (no result: Lmaj promast)
